Source: ChEMBL document CHEMBL1125646, “Potential antipsychotic agents. 9. Synthesis and stereoselective dopamine D-2 receptor blockade of a potent class of substituted (R)-N-[(1-benzyl-2-pyrrolidinyl)methyl]benzamides. Relations to other side chain congeners” (J Med Chem, 1991)

How the values were obtained:
D(2) dopamine receptor [1] = target: T1, D(2) dopamine receptor (Rattus norvegicus, UniProt P61169); experiment: Inhibition of [3H]spiperone binding to rat striatal dopamine receptor D2 was determined in vitro
Procedure, shortened: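 Rat striatal membranes in 0.05 M Tris-HCl pH 7.6 with 0.1% ascorbic acid and salts, at 5 mg wet weight/mL. Incubated with [3H]spiperone at 37 °C for 10 min. Nonspecific binding defined with 1 μM (+)-butaclamol. Bound ligand separated by glass-fibre filtration and counted by liquid scintillation. IC50 by log-logit regression.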

D(2) dopamine receptor [2] = target: T1, D(2) dopamine receptor; experiment: Inhibition of [3H]raclopride binding to rat striatal dopamine receptor D2
Procedure, shortened: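 Rat striatal membranes were homogenised in 0.05 M Tris-HCl pH 7.6, washed by centrifugation, then resuspended with 0.1% ascorbic acid and salts at 5 mg original wet weight/mL. Nonspecific binding was set with 1 μM (+)-butaclamol. Filtration on glass-fibre filters, scintillation counting. Ki by nonlinear regression (LIGAND), Cheng–Prusoff, all experiments pooled.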

Rattus norvegicus [3] = experiment: Block of apomorphine-induced response measured as hyperactivity injected ip 60 min prior to apomorphine hydrochloride(1 mg/kg, sc); format: functional
Procedure, shortened: (§1)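 Male Sprague-Dawley rats (270–325 g). Compounds in saline or acetic acid/water given ip (5 ml/kg) 60 min before apomorphine HCl 1 mg/kg sc into neck. […] At least six dose levels, 6–8 rats each. ED50 by regression with Fieller's theorem 95% confidence limits.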

Rattus norvegicus [4] = experiment: Block of apomorphine-induced response measured as hypothermia injected ip 30 min prior to apomorphine hydrochloride(1 mg/kg, sc); format: functional
Procedure, shortened: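 Male Sprague-Dawley rats (200–250 g) housed at 21 ± 0.5 °C, groups of n = 6, given saline or compound ip 30 min before apomorphine HCl 1 mg/kg sc. Rectal core temperature taken before dosing, before apomorphine and 15 min after it. Changes are percent of control mean.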

Rattus norvegicus [5] = experiment: Block of apomorphine-induced response measured as stereotypies injected ip 60 min prior to apomorphine hydrochloride(1 mg/kg, sc); format: functional; procedure, shortened: as §1
Rattus norvegicus [6] = organism: Rattus norvegicus; experiment: The catalepsy was measured in rat by using bar test; format: functional
Procedure, shortened: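 Horizontal bar 7 cm high, 1.5 cm diameter. Rat forepaws placed over it at 20, 40, 60, 90, 120 and 240 min after ip dosing. Descent latency timed, 60 s cutoff. Cataleptic = mean over 15 s from the three longest latencies. Saline controls included.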

[7] = Rattus norvegicus, read-out: ED50

T1 sequence (P61169 whole entry): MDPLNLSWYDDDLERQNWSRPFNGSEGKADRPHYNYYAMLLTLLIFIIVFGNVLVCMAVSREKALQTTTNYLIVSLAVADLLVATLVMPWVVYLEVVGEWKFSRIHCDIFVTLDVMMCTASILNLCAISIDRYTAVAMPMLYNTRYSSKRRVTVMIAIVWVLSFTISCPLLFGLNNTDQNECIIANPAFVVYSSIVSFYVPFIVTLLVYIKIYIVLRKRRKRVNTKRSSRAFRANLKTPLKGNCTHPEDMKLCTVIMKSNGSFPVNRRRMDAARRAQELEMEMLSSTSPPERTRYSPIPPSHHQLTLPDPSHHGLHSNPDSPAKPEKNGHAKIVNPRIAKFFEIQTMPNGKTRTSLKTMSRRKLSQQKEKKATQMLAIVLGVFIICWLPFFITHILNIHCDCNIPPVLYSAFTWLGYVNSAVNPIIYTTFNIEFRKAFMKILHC

COc1cc(Br)cc(C(=O)NC[C@@H]2CCCN2Cc2ccc(F)cc2)c1OC was tested. Which IC50 (D(2) dopamine receptor [1]) did it give?
The IC50 was 126 nM.

For COc1cccc(C(=O)NC2CCN(Cc3ccccc3)CC2)c1OC, which IC50 (D(2) dopamine receptor [1]) is on record?
The IC50 was 6.3 nM.

With COc1cc(Br)c(OC)c(C(=O)NC[C@H]2CCCN2Cc2ccccc2)c1OC as the molecule, how does the IC50 (D(2) dopamine receptor [1]) read?
Its IC50 is 1860 nM.

With CCN1CCC[C@H]1CNC(=O)c1c(OC)c(Cl)cc(Cl)c1OC as the molecule, how does the IC50 (D(2) dopamine receptor [1]) read?
Its IC50 is greater than 10000 nM.

With CCc1cc(Cl)c(OC)c(C(=O)NC[C@H]2CCCN2Cc2ccc(F)cc2)c1O as the molecule, how does the IC50 (D(2) dopamine receptor [1]) read?
The IC50 was 29 nM.

COc1cc(Br)c(O)c(C(=O)NC2CCN(Cc3ccccc3)CC2)c1OC was tested. Which IC50 (D(2) dopamine receptor [1]) did it give?
The IC50 was 0.36 nM.

For COc1c(Cl)cc(Cl)c(OC)c1C(=O)NC1CCN(Cc2ccccc2)CC1, which IC50 (D(2) dopamine receptor [1]) is on record?
Its IC50 is 3450 nM.

Which IC50 (D(2) dopamine receptor [1]) does the source give for CCc1cc(Cl)c(OC)c(C(=O)NC2CCN(Cc3ccccc3)CC2)c1O here?
Its IC50 is 9.4 nM.

COc1c(Cl)cc(Cl)c(O)c1C(=O)NC[C@H]1CCCN1Cc1ccc(F)cc1 was tested. Which IC50 (D(2) dopamine receptor [1]) did it give?
Its IC50 is 21 nM.

With COc1ccc(Br)c(O)c1C(=O)NC1CCN(Cc2ccccc2)CC1 as the molecule, how does the IC50 (D(2) dopamine receptor [1]) read?
The IC50 was 41 nM.

How did the IC50 (D(2) dopamine receptor [1]) turn out when COc1cc(Br)c(OC)c(C(=O)NC[C@H]2CCCN2Cc2ccc(F)cc2)c1O was run?
The IC50 was 124 nM.

COc1ccc(Br)c(O)c1C(=O)NC[C@H]1CCCN1Cc1ccc(F)cc1 was tested. Which IC50 (D(2) dopamine receptor [1]) did it give?
The IC50 was 28 nM.

And the Ki (D(2) dopamine receptor [2])?
The Ki was 0.43 nM.

And the ED50 (Rattus norvegicus [3]; [7])?
The ED50 was 2 µmol/kg.

And the ED50 (Rattus norvegicus [4])?
The ED50 was 1.7 µmol/kg.

And the ED50 (Rattus norvegicus [5]; [7])?
The ED50 was 13.2 µmol/kg.

What about the ED50 (Rattus norvegicus [6]) of the same molecule?
Its ED50 is 27 µmol/kg.

With COc1cccc(C(=O)NC[C@H]2CCCN2Cc2ccccc2)c1OC as the molecule, how does the IC50 (D(2) dopamine receptor [1]) read?
Its IC50 is 21 nM.

How did the IC50 (D(2) dopamine receptor [1]) turn out when COc1cc(Br)cc(C(=O)NC[C@H]2CCCN2Cc2ccccc2)c1OC was run?
The IC50 was 1.4 nM.

And the Ki (D(2) dopamine receptor [2])?
Its Ki is 0.024 nM.

What about the ED50 (Rattus norvegicus [3]; [7]) of the same molecule?
The ED50 was 1.2 µmol/kg.

What about the ED50 (Rattus norvegicus [5]; [7]) of the same molecule?
Its ED50 is 1.4 µmol/kg.

With COc1cc(Br)cc(C(=O)NC[C@H]2CCCN2Cc2ccc(F)cc2)c1OC as the molecule, how does the IC50 (D(2) dopamine receptor [1]) read?
Its IC50 is 0.65 nM.

COc1ccc(Br)c(O)c1C(=O)NC[C@H]1CCCN1Cc1ccccc1 was tested. Which IC50 (D(2) dopamine receptor [1]) did it give?
The IC50 was 18 nM.

And the Ki (D(2) dopamine receptor [2])?
Its Ki is 0.8 nM.

What about the ED50 (Rattus norvegicus [3]) of the same molecule?
The ED50 was 5.6 µM/kg.

And the ED50 (Rattus norvegicus [5])?
Its ED50 is 18.6 µM/kg.

COc1c(Cl)cc(Cl)c(OC)c1C(=O)NC[C@H]1CCCN1Cc1ccc(F)cc1 was tested. Which IC50 (D(2) dopamine receptor [1]) did it give?
Its IC50 is 2380 nM.

CCN1CCC[C@H]1CNC(=O)c1c(OC)ccc(Br)c1O was tested. Which ED50 (Rattus norvegicus [4]) did it give?
Its ED50 is 0.6 µmol/kg.

And the ED50 (Rattus norvegicus [6])?
The ED50 was 1 µmol/kg.

How did the Ki (D(2) dopamine receptor [2]) turn out when CCN1CCC[C@H]1CNC(=O)c1cc(Br)cc(OC)c1OC was run?
Its Ki is 0.018 nM.

And the ED50 (Rattus norvegicus [4])?
Its ED50 is 0.005 µmol/kg.

And the ED50 (Rattus norvegicus [6])?
The ED50 was 0.39 µmol/kg.

Which IC50 (D(2) dopamine receptor [1]) does the source give for CCN1CCC[C@H]1CNC(=O)c1cccc(OC)c1OC here?
The IC50 was 52 nM.

COc1c(Cl)cc(Cl)c(O)c1C(=O)NC1CCN(Cc2ccccc2)CC1 was tested. Which IC50 (D(2) dopamine receptor [1]) did it give?
Its IC50 is 5.4 nM.

How did the IC50 (D(2) dopamine receptor [1]) turn out when COc1cc(Br)c(OC)c(C(=O)NC[C@H]2CCCN2Cc2ccc(F)cc2)c1OC was run?
The IC50 was 2210 nM.

What does the source list for COc1cc(Br)c(O)c(C(=O)NC[C@H]2CCCN2Cc2ccc(F)cc2)c1OC?
Ki (D(2) dopamine receptor [2]): 0.19 nM; ED50 (Rattus norvegicus [3]; [7]): 1.5 µmol/kg; ED50 (Rattus norvegicus [4]): 1.3 µmol/kg; ED50 (Rattus norvegicus [5]; [7]): 2.4 µmol/kg; ED50 (Rattus norvegicus [6]): 13 µmol/kg

How did the ED50 (Rattus norvegicus [6]) turn out when CCN1CCC[C@H]1CNC(=O)c1c(O)c(Br)cc(OC)c1OC was run?
Its ED50 is 0.13 µmol/kg.

For COc1ccc(Br)c(O)c1C(=O)NCC1CCCN1Cc1ccccc1 (racemic), which IC50 (D(2) dopamine receptor [1]) is on record?
The IC50 was 36 nM.

How did the IC50 (D(2) dopamine receptor [1]) turn out when COc1ccc(Br)c(O)c1C(=O)NCC1CCCN1Cc1ccccc1 (single isomer, unassigned) was run?
The IC50 was 2680 nM.

What about the ED50 (Rattus norvegicus [3]) of the same molecule?
Its ED50 is greater than 80 µM/kg.

What about the ED50 (Rattus norvegicus [5]) of the same molecule?
Its ED50 is greater than 80 µM/kg.

CCN1CCC[C@H]1CNC(=O)c1c(O)c(Cl)cc(Cl)c1OC [RACLOPRIDE] was tested. Which ED50 (Rattus norvegicus [6]) did it give?
Its ED50 is 10 µmol/kg.
